Results reported in ChEMBL document CHEMBL2146434, “Synthesis and biological evaluation of new amino acid and dipeptide derivatives of neocryptolepine as anticancer agents” (J Med Chem, 2012).

How the values were obtained:
KB = experiment: Cytotoxicity against human KB cells after 72 hrs by SRB assay; type: functional, cell-based
[1] = Solubility of the compound in water; type: physicochemical; details: buffer
[2] = Ratio of IC50 for compound to ratio of IC50 for DiMIQ for BALB mouse 3T3 cells; type: cell-based; details: read-out: Ratio IC50
A549 = experiment: Cytotoxicity against human A549 cells after 72 hrs by SRB assay; type: functional, cell-based; details: A549, 72 h
Outline: (§1)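 IC50 is the compound concentration giving 50% inhibition of cell proliferation. It was determined on normal mouse BALB/3T3 fibroblasts and on human A549, MCF-7 and LoVo cancer lines, with doxorubicin hydrochloride and DiMIQ as reference compounds.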

MCF7 = experiment: Cytotoxicity against human MCF7 cells after 72 hrs by SRB assay; type: functional, cell-based; details: MCF7, 72 h; outline: as §1
LoVo = experiment: Cytotoxicity against human LoVo cells after 72 hrs by SRB assay; type: functional, cell-based; outline: as §1

Row | solubility [1] | Structure (SMILES) | IC50 (KB) | selectivity ratio [2] | IC50 (A549) | IC50 (MCF7) | IC50 (LoVo)
1 |  | Cc1c2ccccc2nc2c1c1cc(NC(=O)[C@@H](N)CO)ccc1n2C | 5960 nM |  |  |  | 
2 | soluble | Cc1c2c3cc(NC(=O)[C@H](N)Cc4cnc[nH]4)ccc3nc-2n(C)c2ccccc12.Cl | 4850 nM |  |  |  | 
3 | soluble | Cc1c2c3cc(NC(=O)[C@@H]4CCCN4C(=O)[C@@H]4CCCN4)ccc3nc-2n(C)c2ccccc12.Cl.Cl | 560 nM | 5 | 540 nM | 960 nM | 360 nM
4 | soluble | Cc1c2c3cc(NC(=O)[C@H]4CCCN4)ccc3nc-2n(C)c2ccccc12.Cl.Cl | 730 nM | 5 | 320 nM | 600 nM | 620 nM
5 | soluble | Cc1c2c3cc(NC(=O)CNC(=O)[C@@H](N)Cc4cnc[nH]4)ccc3nc-2n(C)c2ccccc12.Cl | 3640 nM |  |  |  | 
6 | soluble | Cc1c2c3cc(NC(=O)[C@@H]4CCCN4C(=O)CN)ccc3nc-2n(C)c2ccccc12.Cl.Cl | 700 nM | 5 | 860 nM | 1130 nM | 440 nM
